Reference: article PMC9398548 (European journal of pharmaceutical sciences : official …, 2020)
Values joined by “and” are separate entries in the source; they are usually repeats but may differ in a detail not shown here. Equal entries are not always repeated. “Also recorded” adds a separate entry of the source. Where two headings read alike, the source gives them in different places.

What was measured:
[1] = system: CEM cells; assay: MTT cytotoxicity assay in CEM cells; type: cell-based; settings: read-out: CEM- IC50, 48 h, Mean±SD, n=3
In short: (§1)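 Cells were grown in suspension in RPMI 1640 with 10% FBS and penicillin/streptomycin/amphotericin B at 37 °C under 5% CO2. They were seeded at ~5×10^3 cells/well, kept overnight, then exposed to test compounds diluted in DMSO for 48 h. Cells were pelleted (300 g, 4 °C, 5 min) and washed twice in phosphate buffer. MTT (5 mg/ml stock) was added for 4 h at 37 °C, formazan dissolved in DMSO, and A570 read. Triplicate; IC50 given as mean±SD.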

[2] = system: K562 cells; assay: MTT cytotoxicity assay in K562 cells; type: cell-based; settings: read-out: K562- IC50
In short: as §1

[3] = target: T1, HDAC8 (Homo sapiens, UniProt Q9BY41); assay: HDAC enzyme activity assay, HDAC8; type: biochemical; settings: for HDAC-8 relative enzyme activity: primary screening at 50 μM
T1 sequence (Q9BY41 1-377): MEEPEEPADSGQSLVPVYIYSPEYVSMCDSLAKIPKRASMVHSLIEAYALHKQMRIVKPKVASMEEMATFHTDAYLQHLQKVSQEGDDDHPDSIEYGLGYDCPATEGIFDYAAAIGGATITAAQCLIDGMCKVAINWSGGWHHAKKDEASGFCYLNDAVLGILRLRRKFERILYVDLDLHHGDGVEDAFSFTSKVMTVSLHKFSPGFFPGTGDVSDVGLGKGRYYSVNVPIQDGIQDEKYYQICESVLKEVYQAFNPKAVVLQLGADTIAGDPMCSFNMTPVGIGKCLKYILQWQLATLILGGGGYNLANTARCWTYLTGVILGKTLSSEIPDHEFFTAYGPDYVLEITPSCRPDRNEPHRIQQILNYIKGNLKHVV
In short: (§2)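 Enzymes were recombinant: HDAC8, and the codon-optimised human HDAC4 catalytic domain (pET14b). Serial inhibitor dilutions in 25 mM Tris-HCl, 75 mM KCl, 0.001% Pluronic F-127, pH 8.0 were pre-incubated with enzyme for 1 h at 30 °C. Reaction ran 60 min at 30 °C with 20 μM Boc-Lys(trifluoroacetyl)-AMC and was stopped with 1.7 μM SATFMK. Trypsin (0.4 mg/ml) released AMC; fluorescence read at Ex 350/Em 450 nm. Triplicate; IC50 from dose-response curves.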

[4] = target: HDAC4 (Homo sapiens, UniProt P56524); assay: HDAC enzyme activity assay, HDAC4; type: biochemical
HDAC4, sequence (P56524 655-1084 limits assumed): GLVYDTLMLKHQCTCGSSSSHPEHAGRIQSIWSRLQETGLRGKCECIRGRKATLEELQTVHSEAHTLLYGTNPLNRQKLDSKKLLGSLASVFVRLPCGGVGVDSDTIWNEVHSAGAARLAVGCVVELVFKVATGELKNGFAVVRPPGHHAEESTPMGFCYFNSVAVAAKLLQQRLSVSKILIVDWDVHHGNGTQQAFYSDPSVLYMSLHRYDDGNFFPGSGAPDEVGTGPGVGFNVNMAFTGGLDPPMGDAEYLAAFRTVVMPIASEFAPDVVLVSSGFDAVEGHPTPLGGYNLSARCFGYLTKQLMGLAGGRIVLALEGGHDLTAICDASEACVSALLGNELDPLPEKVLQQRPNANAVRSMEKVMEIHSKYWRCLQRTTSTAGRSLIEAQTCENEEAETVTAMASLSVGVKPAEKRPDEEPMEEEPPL
In short: as §2

[5] = target: T2, GLUT4 (Homo sapiens, UniProt P14672); type: cell-based
T2 sequence (P14672 1-509): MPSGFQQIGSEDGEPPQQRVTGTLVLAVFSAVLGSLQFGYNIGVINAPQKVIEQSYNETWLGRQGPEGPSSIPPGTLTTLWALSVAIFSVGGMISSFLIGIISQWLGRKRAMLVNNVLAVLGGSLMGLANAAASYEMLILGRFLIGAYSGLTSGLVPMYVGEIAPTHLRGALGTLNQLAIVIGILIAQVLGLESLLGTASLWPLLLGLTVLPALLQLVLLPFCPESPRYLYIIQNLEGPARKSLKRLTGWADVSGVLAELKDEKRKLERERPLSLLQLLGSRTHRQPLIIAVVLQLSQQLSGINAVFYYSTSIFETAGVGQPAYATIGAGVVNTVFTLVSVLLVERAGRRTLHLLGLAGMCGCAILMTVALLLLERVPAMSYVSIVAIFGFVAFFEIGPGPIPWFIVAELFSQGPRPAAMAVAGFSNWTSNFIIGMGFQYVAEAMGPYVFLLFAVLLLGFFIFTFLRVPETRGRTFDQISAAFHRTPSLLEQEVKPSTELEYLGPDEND
In short: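 VW4000fgy1erg4 hxt0 yeast expressing human GLUT4 were cultured at 30 °C, first in SC-uracil/1% maltose and then in SC-uracil/0.2% glucose from OD600 ~0.5. Cells in PBS pH 7.4 (OD600 ~10) were fed 5 mM C14-glucose for 10 min. The reaction was quenched in ice-cold buffer pH 5.5, then filtered and scintillation-counted. Vehicle control was 1% DMSO; 200 μM phloretin served as positive control.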

[6] = target: T3, GLUT1 (Homo sapiens, UniProt P11166); type: cell-based; settings: for IC50: GLUT1 IC50, hxt0 yeast cells expressing GLUT1, 5 mM C14-glucose, 10 minutes; for decrease of relative transport activity of GLUT1: primary screen, 100 μM compound
T3 sequence (P11166 1-492): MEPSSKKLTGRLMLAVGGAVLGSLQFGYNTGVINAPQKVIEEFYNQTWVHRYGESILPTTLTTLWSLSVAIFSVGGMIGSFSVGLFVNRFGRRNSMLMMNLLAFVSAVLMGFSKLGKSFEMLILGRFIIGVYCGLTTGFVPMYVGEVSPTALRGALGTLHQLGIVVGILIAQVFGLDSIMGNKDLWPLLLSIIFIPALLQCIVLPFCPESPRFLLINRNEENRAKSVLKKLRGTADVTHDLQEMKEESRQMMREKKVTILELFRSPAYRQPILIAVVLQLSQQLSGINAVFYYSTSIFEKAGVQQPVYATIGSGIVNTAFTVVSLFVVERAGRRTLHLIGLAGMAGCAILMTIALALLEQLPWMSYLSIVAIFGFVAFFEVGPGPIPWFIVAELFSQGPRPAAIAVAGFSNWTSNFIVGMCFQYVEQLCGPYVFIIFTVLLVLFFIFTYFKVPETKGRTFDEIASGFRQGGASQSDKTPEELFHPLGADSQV
In short: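 VW4000fgy1 hxt0 yeast carrying human GLUT1 were grown at 30 °C: first in SC-uracil/2% maltose for 2–3 days, then 1–2 days in SC-uracil/2% glucose from OD600 ~0.5. Cells were resuspended in PBS pH 7.4 at OD600 ~10 and given 5 mM C14-glucose for 10 min. Uptake was quenched with ice-cold buffer pH 5.5, filtered, and counted. Controls: 1% DMSO and 200 μM phloretin.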

[7] = system: GLUT5; type: cell-based, human; settings: up to 100 μM
In short: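 Uses hexose-transporter-null VW4000 yeast expressing human GLUT5, cultured at 30 °C and 180 rpm. Cells were grown one day in YEP/2% maltose with G418, then 1–2 days in YEP/2% fructose starting from OD600 ~0.5. Washed cells in PBS pH 7.4 (OD600 ~10) took up 10 mM C14-fructose for 10 min. Uptake was stopped with ice-cold KPi/LiCl quench buffer pH 5.5, then filtered and scintillation-counted. Controls were 1% DMSO and 100 μM MSNBA. Screening was at 100 μM; three independent measurements.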

| Compound | IC50 [1] | IC50 ([2]; MTT, 48 h, Mean±SD, n=3) | IC50 ([2]; Homo sapiens, K562, 48 h) | other results |
| --- | --- | --- | --- | --- |
| O=C(CN1C(=O)SC(=Cc2ccc(Br)cc2)C1=O)Nc1ccc(F)cc1F [Compound G2, 2-[5-(4-Bromobenzylidene)-2,4-dioxo-thiazolidin-3-yl]-N-(2,4-diflurophenyl)acetamide] | 47.7 ± 2.12 µM | > 50 µM |  |  |
| Cc1ccc(C=C2SC(=O)N(CC(=O)Nc3ccc(F)cc3F)C2=O)cc1C [Compound G4, N-[2,4-Difluorophenyl)-2-[5-(3,4-dimethylbenzylidene)-2,4-dioxothiazolidin-3-yl]acetamide] |  |  | > 50 µM |  |
| O=C(CN1C(=O)SC(=Cc2ccc(Cl)cc2)C1=O)Nc1ccc(F)cc1F [Compound G6, 2-[5-(4-Chlorobenzylidene)-2,4-dioxothiazolidin-3-yl]-N-(2,4-diflurophenyl)acetamide] | 39.3 ± 2.68 µM | 48.2 ± 1.23 µM |  | HDAC-8 relative enzyme activity [3]: < 50%; IC50 ([3]; read-out: HDAC8 IC50, Means ±SD, n=3): 49 ± 5 µM; IC50 ([4]; read-out: HDAC4 IC50, Means ±SD, n=3): > 50 µM |
| O=C(CN1C(=O)SC(=Cc2ccc(F)cc2F)C1=O)Nc1ccc(Cl)cc1C(F)(F)F [Compound G7, N-(4-Chloro-2-trifluoromethylphenyl)-2-[5-(2,4-difluorobenzylidene)-2,4-dioxothiazolidin-3-yl] acetamide] | 40.4 ± 2.94 µM | 36.8 ± 1.77 µM |  |  |
| O=C(CN1C(=O)SC(=Cc2ccc(F)cc2F)C1=O)Nc1ccc(F)cc1F [Compound G8, 2-[5-(2,4-Difluorobenzylidene)-2,4-dioxothiazolidin-3-yl]-N-(2,4-diflurophenyl)acetamide] | 4.77 ± 1.51 µM | 34.5 ± 3.01 µM |  |  |
| O=C(CN1C(=O)SC(=Cc2ccc(F)cc2)C1=O)Nc1ccc(Cl)cc1C(F)(F)F [Compound G9, N-(4-Chloro-2-trifluoromethylphenyl)-2-[5-(4-fluorobenzylidene)-2,4-dioxothiazolidin-3-yl]acetamide] |  |  | 43.6 ± 2.23 µM | IC50 [3]: 45 ± 5 µM; HDAC-8 relative enzyme activity [3]: < 50%; IC50 [4]: > 50 µM |
| O=C(CN1C(=O)SC(=Cc2ccc(F)cc2)C1=O)Nc1ccc(F)cc1F [Compound G10, N-(2,4-Difluoropheyl)-2-[5-(4-fluoro-benzylidene)-2,4-dioxothiazolidin-3-yl]acetamide] | 27.4 ± 3.06 µM | 45.4 ± 1.13 µM |  |  |
| Cc1ccc(C=C2SC(=O)N(CC(=O)Nc3ccc(F)cc3F)C2=O)cc1 [Compound G12, N-(2,4-Difluoropheyl)-2-[5-(4-methylbenzylidene)-2,4-dioxothiazolidin-3-yl]acetamide] | 9.93 ± 2.03 µM | > 50 µM |  |  |
| O=C(CN1C(=O)SC(=Cc2ccccc2)C1=O)Nc1ccc(F)cc1F [Compound G14, 2-[5-Benzylidene-2,4-dioxothiazolidin-3-yl]-N-(2,4-difluorophenyl)acetamide] |  |  | > 50 µM |  |
| O=C(CN1C(=O)SC(=Cc2ccc(F)cc2F)C1=O)Nc1cccc(C(F)(F)F)c1 [Compound G15, 2-(5-(2,4-difluorobenzylidene)-2,4-dioxothiazolidin-3-yl)-N-(3-(trifluoromethyl)phenyl) acetamide] | 17.3 ± 1.16 µM | > 50 µM |  |  |
| O=C(CN1C(=O)SC(=Cc2ccc(F)cc2)C1=O)Nc1cccc(C(F)(F)F)c1 [Compound G16, 2-(5-(4-fluorobenzylidene)-2,4-dioxothiazolidin-3-yl)-N-(3-(trifluoromethyl)phenyl)acetamide] |  |  | 23.5 ± 1.94 µM | IC50 [5]: 21.6 ± 4.5 µM; decrease of relative transport activity of GLUT4 ([5]; primary screen, 100 μM compound): > 50%; IC50 [6]: 26.6 µM and 26.8 µM; decrease of relative transport activity of GLUT1 [6]: > 50%; GLUT5 inhibition, result in words [7]: did not affect GLUT5; also recorded: neither G16 nor G17 altered the transport activity of GLUT5 |
| O=C(CN1C(=O)SC(=Cc2ccccc2)C1=O)Nc1nc2c(Cl)cccc2s1 [Compound G17, 2-(5-benzylidene-2,4-dioxothiazolidin-3-yl)-N-(4-chlorobenzo[d]thiazol-2-yl)acetamide] |  |  | 79 ± 3.66 µM | IC50 [6]: 12.6 ± 1.2 µM; decrease of relative transport activity of GLUT1 [6]: > 50%; GLUT1 inhibition, result in words ([6]; up to 100 μM): selective inhibitor of GLUT1; GLUT5 inhibition, result in words [7]: neither G16 nor G17 altered the transport activity of GLUT5 |
| CC(=O)O[C@H]1C(=O)[C@@]2(C)[C@H]([C@H](OC(=O)c3ccccc3)[C@]3(O)C[C@H](OC(=O)[C@H](O)[C@@H](NC(=O)c4ccccc4)c4ccccc4)C(C)=C1C3(C)C)[C@]1(OC(C)=O)CO[C@@H]1C[C@@H]2O [Paclitaxel, reference compound] |  |  | 0.29 ± 0.15 µM |  |
| CCc1ccc(CCOc2ccc(CC3SC(=O)NC3=O)cc2)nc1 (stereo not drawn) [Pioglitazone, reference compound] |  |  | 32 ± 3.66 µM |  |
